Screening data as filed in PubChem BioAssay.
NPY1 pot ag – NPY-Y1 receptor potentiators or agonists, primary screen, cell-based; 220,000 compounds, 0.37% hits; NPY-Y1 expressing cells, potentiator/agonist activation; Neuropeptide Y receptor type 1 (Homo sapiens), P25929; AID 1304, 2008; activation, % at 3.6 µM; in the data active = activation above about 33%, passing the limit was not always enough;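 also: cells stimulated with NPY at EC10 then isoproterenol at EC100; 0% = low agonist plus stimulus and 100% = saturating agonist plus stimulus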
EP2 antag – human EP2 receptor antagonists, primary screen, TR-FRET cAMP, C6 glioma cells. 260,000 compounds, 0.52% hits. Prostaglandin E2 receptor EP2 subtype (Homo sapiens), P43116. C6 glioma cells expressing human EP2; cells stimulated with saturating PGE2. inhibition, % at 25 µM;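 active = percent inhibition above 40 after rounding to a whole number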;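 also: rat C6 glioma host cells with rolipram phosphodiesterase inhibitor present; the protocol text gives 20 µM as final concentration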
Target sequence (P43116 whole entry, looked up): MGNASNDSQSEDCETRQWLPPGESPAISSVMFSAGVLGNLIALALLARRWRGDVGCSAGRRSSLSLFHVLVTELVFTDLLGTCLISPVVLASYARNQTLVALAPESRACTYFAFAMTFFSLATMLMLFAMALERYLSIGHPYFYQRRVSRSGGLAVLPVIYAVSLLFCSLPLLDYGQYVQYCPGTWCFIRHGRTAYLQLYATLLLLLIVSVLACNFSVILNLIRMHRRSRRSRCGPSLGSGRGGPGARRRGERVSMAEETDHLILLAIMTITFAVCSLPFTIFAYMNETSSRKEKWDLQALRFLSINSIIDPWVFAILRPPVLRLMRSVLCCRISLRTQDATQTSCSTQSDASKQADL
NPY Y2 blocker – NPY-Y2 receptor antagonists, primary screen, cell-based | NPY-Y2 expressing cells, antagonist mode | inhibition, % at 2.7 µM | 140,000 compounds, 0.99% hits;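 also: 0% = vehicle with agonist challenge and 100% = reference antagonist with challenge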
EP2 mod – EP2 receptor modulators, cAMP readout, primary screen, cell-based, HTRF cAMP, PGE2 stimulation; induction, % at 25 µM; Prostaglandin E2 receptor EP2 subtype (Homo sapiens), P43116; EP2-expressing cells, cAMP HTRF FRET, PGE2 co-stimulation; 260,000 compounds, 0.83% hits;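 active = compounds whose cAMP rise, as percent of the full-agonist control response, exceeds 60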;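 also: rat C6 glioma line stably carrying human EP2 under a CMV promoter; the protocol text gives 20 µM as final concentration; 100% = response of wells given 1 µM PGE2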
NPY2 pot ag – NPY-Y2 potentiators or agonists, primary screen, cell-based; cells expressing NPY-Y2, potentiator/agonist read-out; activation, % at 3.6 µM; 220,000 compounds, 0.45% hits; AID 1359, 2008; in the data active = activation above about 27%;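 also: cells stimulated with NPY near EC25 plus isoproterenol at EC100; 0% = vehicle plus submaximal agonist and 100% = vehicle plus saturating agonist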
NPY-Y1 antag – NPY-Y1 receptor antagonists, primary screen, cell-based. Neuropeptide Y receptor type 1 (Homo sapiens), P25929. HEK293-CNG Y1 cells, membrane potential fluorescence; NPY at EC95, then isoproterenol. inhibition, % at 3.6 µM. 200,000 compounds, 1% hits. AID 1040, 2008;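 active = inhibition above the campaign mean inhibition of all tested compounds plus 3 SD, cut at about 20% in these data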;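 also: 0% = DMSO wells given NPY plus isoproterenol and 100% = isoproterenol alone without NPY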
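Benchmarks – high control isoproterenol alone, low control NPY with isoproterenol · Material – HEK293 Y1/CNG channel cell line · Times – dye 3 h, compound 60 min room temperature, stimulation 45 min · Probe or stimulus – NPY (25 nM), isoproterenol (1 µM), Ro 20-1724 (25 µM) · Evaluation – % inhibition of NPY effect · Signal – fluorescence, membrane potential probe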
NPY-Y1 ant conf – NPY-Y1 receptor antagonists, retest of hits, confirmation, HEK293-CNG cells, membrane potential fluorescence, triplicate. shares compounds with NPY-Y1 antag. cAMP; NPY challenge against isoproterenol-raised cAMP. inhibition, % at 3.6 µM. 1,200 compounds, 21% hits; in the data active = inhibition above about 20%;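 also: 0% = vehicle with agonist plus stimulus and 100% = stimulus alone without agonist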
NPY-Y2 antag ct – NPY-Y2 receptor antagonists, selectivity check, confirmation, counter-screen for NPY-Y1 antagonist project, HEK293-CNG cells, membrane potential fluorescence, triplicate; shares compounds with NPY-Y1 antag; antagonism; cells given NPY, then isoproterenol; inhibition, % at 3.6 µM; 1,200 compounds, 28% hits; AID 1255, 2008;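 also: 0% = DMSO with agonist challenge and 100% = reference antagonist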
* hit, by the source's call; . = not tested or not shown. Hits are enriched below; roughly 2.8% of the tested compounds scored in any of these assays. Rule as the data show it, unless noted: active = inhibition above about 17%; inactive = the rest.

SMILES	NPY1 pot ag	EP2 antag	NPY Y2 blocker	EP2 mod	NPY2 pot ag	NPY-Y1 antag	NPY-Y1 ant conf	NPY-Y2 antag ct
COc1ccc(CCN(Cc2cccs2)S(=O)(=O)c2ccc(S(=O)(=O)N3CCCCCC3)cc2)cc1OC	-25	5	5	-2	-5	9	.	.
CN(C)CCn1c(=N)n(CC(O)c2ccc(Cl)c(Cl)c2)c2ccccc21 (centres undefined)	-16	6	.	-50	-33	23*	16	29*
Cc1cc(N2CCN(c3ccc(F)cc3)CC2)nc(-c2ccccc2)n1	-42	11	3	18	-6	21*	3	6
CCN(CC)c1ccc(NC(=O)COC(=O)CSc2ccc(Br)cc2C)cc1	-20	5	6	12	-5	5	.	.
Clc1ccc(C[n+]2cc(-c3ccccc3)n3c2CCCCC3)c(Cl)c1	-29	6	.	-26	-14	50*	33*	22*
CCCNc1nc(N2CCCC2)nc(N2CCCC2)n1	-1	6	.	33	8	30*	13	11
COc1ccccc1NC(=O)c1oc2ccc(C)cc2c1C	-41	6	12	56	-17	22*	7	16
CC(C)(C)c1ccc(CSc2nnc(-c3ccccn3)n2Cc2ccco2)cc1	-16	.	16	10	-16	21*	7	13
Cc1ccc(-c2cc(N)c(=O)n(CC(=O)N3C(C)CCCC3C)n2)s1 (centres undefined)	.	17	.	-107	.	.	.	.
Cc1cccc2cc(CN(Cc3ccco3)C(=O)Nc3cccc(C#N)c3)c(Cl)nc12	-27	8	9	41	-32	34*	19	9
Cc1cc(SCC(=O)c2cccs2)nc2c(C)cccc12	-19	.	12	44	-24	22*	4	8
O=S(=O)(c1ccc(Br)cc1)n1c(Cc2ccccc2)nc2ccccc21	3	9	4	7	-4	21*	3	4
Clc1ccc(CN(CC2CCCO2)C(c2cccs2)c2nnnn2C2CCCC2)cc1 (centres undefined)	-16	5	11	26	-2	40*	13	16
CCOc1ccccc1NC(=O)CSc1nc2cc(OC)ccc2cc1CC	.	5	.	42	.	.	.	.
CCC1CCCCN1C(=O)CSc1nnc(-c2ccccc2C)o1 (centres undefined)	.	9	.	-4	.	.	.	.
COc1ccc2c(c1)C(=O)[C@H](O)[C@@H](c1ccc(OC)c(Br)c1)O2	-23	7	1	23	10	-2	.	.
CCc1nnc(NC(=O)CSc2nc(-c3ccccc3)c(-c3ccccc3)o2)s1	3	9	0	-16	2	2	.	.
CN(c1ccccc1)P(=O)(N(C)c1ccccc1)N(C)c1ccccc1	-23	5	.	33	12	34*	30*	20*
Cc1ccc(CN(Cc2cc3cccc(C)c3[nH]c2=O)C(=S)NCCCN(C)C)cc1	-45	9	.	-56	-30	10	.	.
Cc1nn(Cc2ccccc2)c(Cl)c1C(=O)NCc1ccc(C)n1C	12	7	1	-3	-5	2	.	.
COC(=O)c1[nH]c2c(c1C)C(=O)CCC2	-5	9	0	9	4	31*	-4	2
O=C(/C=C\c1ccco1)NCC1COc2ccccc2O1 (centres undefined)	.	6	.	-155	.	.	.	.
Cc1nn(C)cc1S(=O)(=O)Nc1ccc(OCCN2CCC(C)CC2)cc1	.	12	.	-26	.	.	.	.
CCOC(=O)c1ccccc1NC1c2ccccc2C(=O)N1c1ccc(C)cn1 (centres undefined)	-22	6	7	52	8	2	.	.
Cc1cc(C)n(C(=O)C2CCCN2S(=O)(=O)c2ccc(Cl)cc2)n1 (centres undefined)	13	.	-1	50	-11	25*	-1	1
SMILES	NPY1 pot ag	EP2 antag	NPY Y2 blocker	EP2 mod	NPY2 pot ag	NPY-Y1 antag	NPY-Y1 ant conf	NPY-Y2 antag ct
O=S(=O)(c1ccc(S(=O)(=O)N(Cc2ccco2)Cc2ccccc2Cl)cc1)N1CCCC1	-29	5	5	9	-15	3	.	.
Cc1cccc(NC(=S)NC(=O)c2cc(-c3ccccc3)nc3ccccc23)c1	-14	12	8	25	-3	21*	16	20*
COCCN(C(=O)Cn1nnc2ccccc21)C(C(=O)NC1CCCC1)c1ccc(OC)cc1OC (centres undefined)	-6	15	7	18	-9	12	.	.
CCCCC(O)(CCCC)C(=O)NN(C(=O)OC)c1ccccc1	-6	5	8	22	6	26*	25*	11
CCOc1ccc(NC(=O)CSc2nnc(-c3ccoc3C)n2Cc2ccco2)cc1	.	8	.	52	.	.	.	.
CCCc1cc(-c2[nH]ncc2-c2ccc3c(c2)OCCCO3)c(O)cc1OC	23	13	2	28	-9	1	.	.
CC(C)N1C(=S)N(Cc2ccco2)C(=O)C1CC(=O)Nc1ccccc1 (centres undefined)	7	4	.	-40	4	74*	-1	-1
CC(C)Oc1cccc(C(=O)Nc2cccc(NC(=O)c3ccco3)c2)c1	.	24	.	-70	.	.	.	.
O=c1[nH]c(/C=C/c2ccc(-c3ccccc3)o2)nc(O)c1[N+](=O)[O-]	.	16	.	22	.	.	.	.
COc1ccc(-c2cc(C(=O)Nc3ccccc3O)c3ccccc3n2)cc1OC	-41	10	.	-63	-52	27*	14	23*
COc1ccc(NC(=O)N(Cc2ccccc2)Cc2cc3c(C)cc(C)cc3[nH]c2=O)cc1	.	9	.	1	.	.	.	.
CC1Oc2ccccc2N(Cc2ccccc2Cl)C1=O (centres undefined)	7	8	4	50	-1	-2	.	.
CC1CC1c1ccc(/C=C(\C#N)C(=O)Nc2ccccc2Cl)o1 (centres undefined)	-2	10	5	44	-3	23*	11	8
Cc1ccc(Nc2c(-c3ccc(N4CCOCC4)cc3)nc3ncccn23)cc1	-20	11	0	-21	3	8	.	.
O=C(CN1CCC(O)(c2ccccn2)CC1)Nc1ccc(Cl)c(Cl)c1	.	.	.	-58	.	.	.	.
COc1ccc(CCn2c(SCCN3CCCCC3)nc3ccccc3c2=O)cc1OC	-27	2	.	10	-27	38*	16	18*
COc1ccc(Cn2nnnc2C(c2ccccc2)N2CCN(C3CCCC3)CC2)cc1 (centres undefined)	6	9	10	21	9	9	.	.
